# High-throughput results deposited in PubChem BioAssay by Sanford-Burnham Center for Chemical Genomics.
# This is a sample that favours compounds with a hit; in the whole collection about 2.5% have one here.
# SENP7 block: SENP7 protease inhibitors, primary screen, biochemical, luminescence, uHTS; Sentrin-specific protease 7 (Homo sapiens), Q9BQF6; 330,000 compounds, 1.5% hits; recombinant SENP7, Z-RLRGG-aminoluciferin luminescence, 40 min; inhibition, % at 5 µM;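 active = inhibition above about 50% at the single test dose, limit read from the data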;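 also: plate controls were DMSO with enzyme for no effect and no enzyme buffer wells for full effect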
# SENP8 block-1: SENP8 protease inhibitors, primary screen, biochemical, luminescence. AID 2540, 2010. Sentrin-specific protease 8 (Homo sapiens), Q96LD8. inhibition, % at 10 µM. purified SENP8, Z-RLRGG-aminoluciferin cleavage. 330,000 compounds, 1.2% hits; in the data active = inhibition above about 50%
# Target sequence (Q96LD8 whole entry, looked up): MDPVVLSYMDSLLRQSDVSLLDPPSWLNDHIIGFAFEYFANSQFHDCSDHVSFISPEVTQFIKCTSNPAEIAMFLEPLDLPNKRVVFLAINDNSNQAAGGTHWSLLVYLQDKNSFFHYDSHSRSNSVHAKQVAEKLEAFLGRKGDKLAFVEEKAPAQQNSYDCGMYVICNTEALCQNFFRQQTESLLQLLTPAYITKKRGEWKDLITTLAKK
# SENP1 FRET inh: human SENP1 catalytic domain inhibitors, primary screen, biochemical, FRET, uHTS | Sentrin-specific protease 1 (Homo sapiens), Q9P0U3 | recombinant SENP1 catalytic domain, CyPet-SUMO1-YPet FRET cleavage | inhibition, % at 10 µM | 360,000 compounds, 0.21% hits;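 active = inhibition at least 30% at 10 µM, raw YFP signal under a set limit, fluorescence ratio 0.5 to 1.5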;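 also: 0% = enzyme with DMSO and 100% = no enzyme wells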
#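 Compound: 10 µM single point, 0.5% DMSO; Test system: hSENP1 catalytic domain, recombinant; Timing: 50 min reaction at room temperature; Technique: FRET, CFP and YFP emission; Control set: no-enzyme wells low, DMSO-plus-enzyme wells high control.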
# SENP8 block-2: human SENP8 protease inhibitors, primary screen, biochemical, fluorescence, Nedd8 protein substrate, uHTS; Sentrin-specific protease 8 (Homo sapiens), Q96LD8; recombinant SENP8; inhibition, % at 20 µM; 360,000 compounds, 0.64% hits; in the data active = inhibition mostly above about 40%, no sharp cut-off; inactive = mostly below about 27%
# SENP6 inh: SENP6 protease inhibitors, primary screen, biochemical, luminescence, uHTS | Recombinant SENP6 catalytic domain, aminoluciferin luminescence | Sentrin-specific protease 6 (Homo sapiens), Q9GZR1 | 330,000 compounds, 1.8% hits | inhibition, % at 10 µM;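 active = inhibition above about 50% at the single tested dose, limit read from the data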;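 also: plate controls were DMSO wells with enzyme for no effect and DMSO wells lacking enzyme for full effect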
# SENP8 conf: SENP8 protease inhibitors, retest, confirmation, biochemical, luminescence, single concentration | Recombinant SENP8, Z-RLRGG-aminoluciferin luminescence, 60 min | 6,200 compounds, 40% hits | shares compounds with SENP7 block | AID 488912, 2010 | inhibition, % at 12.5 µM;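 active = mean inhibition across replicates above about 50%, limit read from the data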
# SENP6 confirm: SENP6 protease inhibitors, confirmation, biochemical, luminescence, single concentration. shares compounds with SENP7 block. 6,200 compounds, 58% hits. inhibition, % at 12.5 µM. recombinant SENP6, Z-RLRGG-aminoluciferin luminescence. AID 488915, 2010
# SENP7 confirm: SENP7 protease inhibitors, retest, confirmation, biochemical, luminescence, single concentration; inhibition, % at 12.5 µM; 6,200 compounds, 69% hits; shares compounds with SENP7 block; recombinant SENP7, Z-RLRGG-aminoluciferin luminescence, 40 min
# Casp3 select: caspase-3 protease inhibitors, confirmation, selectivity assay for SENP inhibitor project, biochemical, single concentration; shares compounds with SENP7 block; purified caspase-3, Z-DEVD-aminoluciferin luminescence, 60 min; inhibition, % at 12.5 µM; 6,200 compounds, 60% hits;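 active = mean inhibition above about 50%, limit read from the data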;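 also: plate controls were enzyme with DMSO for no effect and wells without caspase-3 for full effect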
# Target sequence (P42574 28-227 limits assumed): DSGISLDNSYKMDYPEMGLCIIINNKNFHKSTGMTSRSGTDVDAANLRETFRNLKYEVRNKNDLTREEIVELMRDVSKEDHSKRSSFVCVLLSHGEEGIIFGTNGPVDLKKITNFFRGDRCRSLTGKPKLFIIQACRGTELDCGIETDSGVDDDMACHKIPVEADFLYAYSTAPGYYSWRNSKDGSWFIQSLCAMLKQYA
# SENP luc ctr: luminescence interference (SENP counter-screen). shares compounds with SENP7 block. Pre-incubated SENP8/Z-RLRGG-aminoluciferin, luciferase luminescence interference. 6,200 compounds, 39% hits. inhibition, % at 12.5 µM;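 active = mean inhibition above about 50% when retested at one dose, limit read from the data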;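 also: plate controls were DMSO wells with completed reaction for no effect and substrate without enzyme for full effect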
# Starred values were filed as active, the others as inactive; i = inactive; x = no result shown.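 The calls were made as follows, unless noted: active = mean inhibition above about 50% in the one-dose retest (limit read from the data); inactive = the rest.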
SMILES,SENP7 block,SENP8 block-1,SENP1 FRET inh,SENP8 block-2,SENP6 inh,SENP8 conf,SENP6 confirm,SENP7 confirm,Casp3 select,SENP luc ctr
O=C(NN1C(=O)C2C3c4ccccc4C(c4ccccc43)[C@@H]2C1=O)c1ccccc1 (some centres undefined),2,-1,-2,14,-5,x,x,x,x,x
O=C(Cc1ccccc1F)Nc1ccc(SC(F)F)cc1,43,26,1,19,61*,5,2,53*,18,28
CCOc1ccc2cc(C3CC(c4ccco4)=NN3S(C)(=O)=O)c(Cl)nc2c1 (centres undefined),-2,-9,-1,-2,-10,x,x,x,x,x
Cc1c(NC(=O)c2cc(CC(C)C)on2)c(=O)n(-c2ccccc2)n1C,55*,11,0,23,8,-13,-5,-10,3,-3
COc1cccc2sc(Nc3nnc(-c4cccs4)o3)nc12,73*,84*,-48,-255,92*,84*,84*,97*,83*,55*
O=C(COC(=O)c1ccc(Br)cc1)NCCc1ccccc1,7,5,3,-6,2,x,x,x,x,x
COc1ccccc1-c1nc(-c2ccc(Br)cc2)no1,0,70*,3,-7,71*,0,11,22,10,7
Nc1ccc2oc(-c3ccccc3Cl)nc2c1,77*,68*,1,-240,91*,90*,90*,99*,87*,80*
c1csc(-c2nc3ccccc3[nH]2)c1,39,3,5,i,53*,33,31,69*,66*,21
O=C(NCCNC(=O)Oc1cccc2ccccc12)Oc1cccc2ccccc12,x,x,2,-53,x,x,x,x,x,x
CN(C)c1ccc(-c2nnc(-c3cccs3)o2)cc1,79*,60*,-40,-398,72*,2,51*,76*,2,4
COc1ccc2[nH]c3c(c2c1)CCN1C(=O)C(CC(=O)NC/C=C(\C)CCC=C(C)C)C[C@H](C(=O)N(C(C)C)C(C)C)[C@@]31C (some centres undefined),8,x,1,2,x,x,x,x,x,x
Nc1ccccc1C#Cc1ccccc1,66*,57*,-3,-459,67*,49,76*,91*,59*,63*
O=C(NC(=S)NNS(=O)(=O)c1ccccc1)c1ccc([N+](=O)[O-])cc1,-2,-6,1,11,-8,x,x,x,x,x
O=[N+]([O-])c1cccnc1Nc1ccc(Cl)cc1,x,x,2,33,x,x,x,x,x,x
Cc1cccc2c(N=Nc3ccccc3)c(O)[nH]c12,54*,-9,10,19,-3,12,13,35,12,7
O=C(COc1coc(CN2CCc3ccccc3C2)cc1=O)Nc1cccc([N+](=O)[O-])c1,-1,12,-16,14,2,x,x,x,x,x
C/C(=N\Nc1cccc2cccnc12)c1ccccc1O,88*,77*,-5,-6,82*,7,18,22,25,3
